Reference: the RNAGym collection of RNA variant scans (doi:10.1126/science.aae0568)
This sample holds only a part of the variants without activity.

B1: tRNA (parent)
chain: GUUCCGUUGGCGUAAUGGUAACGCGUCUCCCUCCUAAGGAGAAGACUGCGGGUUCGAGUCCCGUACGGAACG

Variants of: B1
Experiment: yeast fitness relative to wild type (ratio to wild type); higher = fitter; tRNA-Arg(CCU), competitive growth, 37 C, YPD
In short: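 Variants of the tRNA-Arg(CCU) gene were chemically synthesised with a 3% per-site mutation rate across 69 sites and placed at the native genomic locus in Saccharomyces cerevisiae. Six parallel replicates of the pooled strains were competed in YPD at 37°C for 24 hours, and gene amplicons from the start and end populations were read by 100-nucleotide paired-end sequencing. Darwinian fitness relative to wild type was derived from changes in genotype frequencies. Genotypes required ≥ 100 starting reads, and estimates < 0.5 were set to 0.5.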

Point of comparison: G9C C22G C33G G63C A70G, yeast fitness 0.6. Against it:
- G9C A40C G51C U64C — higher, 0.79
- G9C A65G — higher, 0.78
- G9C A65U — higher, 0.774
- G9C A20U U47C — lower, ≤ 0.5
- G9C C24G G39C C55U A65C — lower, ≤ 0.5
- G9A U64C — higher, 0.985
- G9A U64A — higher, 0.811
- G9A U32C C33G A37G G52A C55U — lower, 0.558
- G9C A15U U28G C66A — lower, ≤ 0.5
- G9A U54G — lower, 0.552
- G9C C11U C30G A43C — lower, ≤ 0.5
- G9A U59A C66A — lower, 0.55
- G9C A14G G67A — lower, ≤ 0.5
- G9C C24A — lower, ≤ 0.5
- G9C C24G — lower, ≤ 0.5
- G9C A15G C49A A69U — lower, ≤ 0.5
- G9C A21U C31G A40C C62U U64C — lower, 0.518
- G9A U59A A69G — higher, 0.697
- G9C C22A C34A — lower, ≤ 0.5
- G9C A21C A57G — lower, ≤ 0.5
- G9A U28G A45C — lower, ≤ 0.5
- G9C A15U G17A A37U A45C — lower, ≤ 0.5
- G9C A14C C22G G52A U53A — lower, 0.503
- G9C C22U G48C G51C — lower, 0.595
- G9C A14G U26A U32G — lower, ≤ 0.5
- G9C A36U — higher, 0.618
- G9C A36G — higher, 0.691
- G9A U32C — higher, 0.943
- G9C A14G C49G — lower, ≤ 0.5
- G9C A42U U54C — lower, ≤ 0.5
- G9C C11U G18C C31A — lower, ≤ 0.5
- G9C C11G C24U C31U U59A — lower, ≤ 0.5
- G9A U32A G48C — lower, 0.531
- G9A U32C C33G A37G G52A C55U G63A A65U — lower, ≤ 0.5
- G9C A45U C55G — lower, 0.533
- G9C C11U C22G A65U — lower, ≤ 0.5
- G9C C11G — lower, 0.525
- G9C C24G C33G U35A G48C C66A — lower, ≤ 0.5
- G9A U35C A42U G63A — lower, ≤ 0.5
- G9C A57U C62G — lower, ≤ 0.5
- G9C C22A G48C G63C — lower, ≤ 0.5
- G9C A15G G17A C27A C31G G50A — lower, ≤ 0.5
- G9C A37G G41A C61G — lower, ≤ 0.5
- G9A U28A C62U G68A — lower, ≤ 0.5
- G9A U54A A69C — higher, 0.746
- G9C A45U — higher, 0.771
- G9C A45C — lower, 0.587
- G9C C11A A14G U47G A69C — lower, ≤ 0.5
- G9C C22G C30U — higher, 0.648
- G9C C27A C29U A37C — higher, 0.637
- G9A U47A — higher, 0.796
- G9C C22U C33G A43U A45U C46G U54A A65U — higher, 0.67
- G9C — higher, 0.853
- G9C A15C A45C C49U C62G C66U — lower, 0.591
- G9C A37G C55G C60G — lower, 0.524
- G9C C24G A65C — lower, ≤ 0.5
- G9A U28C C49A — lower, ≤ 0.5
- G9C A20C C31A A57C C66A A69U — lower, 0.572
- G9C C24G G41A G52A C66U — higher, 0.602
- G9C C24G C60U U64A — lower, ≤ 0.5
- G9C A42C C49G G68A — lower, ≤ 0.5
- G9C A14C G44C U64G A70C — lower, ≤ 0.5
- G9A U32G C49G C55A — lower, ≤ 0.5
- G9C A42C A69C — lower, 0.564
- G9C A42C — higher, 0.684
- G9A U59C A69U — higher, 0.776
- G9C A20U C27G C49U — lower, 0.55
- G9C C11G G58A — lower, ≤ 0.5
- G9C A14U A69G — lower, ≤ 0.5
- G9C A21U C27U — lower, ≤ 0.5
- G9C A20U U28A C62U — lower, ≤ 0.5
- G9C A40U — higher, 0.756
- G9C A69U — higher, 0.841
- G9C A69C — higher, 0.821
- G9C C24U C30G G51A C60U A69C — lower, ≤ 0.5
- G9C C24G A40U C55A — lower, ≤ 0.5
- G9C A42U C61U U64A A69G — lower, ≤ 0.5
- G9C A37G — higher, 0.623
- G9C A40U A65C — lower, 0.531
- G9C A14G A70G — higher, 0.746
- G9A U28C A70G — higher, 0.673
- G9A U28G A40C A42G A69C — higher, 0.963
- G9C A20U U28A A42U G48A — lower, ≤ 0.5
- G9C A42G A57U — lower, 0.521
- G9C A15C C46U — lower, 0.592
- G9C A70C — higher, 0.866
- G9C A36C A37G U64C — lower, ≤ 0.5
- G9C A14U — lower, 0.509
- G9C A36G A70G — lower, ≤ 0.5
- G9C C24U C30G G51A C60U — lower, ≤ 0.5
- G9C A14C G44C A57C — lower, 0.573
- G9C A14C G44C A57U — lower, ≤ 0.5
- G9C A14U G50C — higher, 0.682
- G9C A43C C55G — lower, ≤ 0.5
- G9C A14U A45U C49G C55G G67C — lower, ≤ 0.5
- G9A U28C A40C G48A — lower, ≤ 0.5
- G9C C22A C34A C55G A65G — lower, 0.526
- G9C A43C — lower, 0.58
- G9C C24U U26G U54G — lower, ≤ 0.5
- G9C A21U C66A — lower, 0.585
- G9C A14U A21C — higher, 0.61
- G9A U53C — higher, 0.77
- G9C A37G G41A — lower, ≤ 0.5
- G9C A57U C60A — higher, 0.727
- G9A U28C C30U A69U — lower, ≤ 0.5
- G9A U28C C55G C62G — lower, ≤ 0.5
- G9C A15C C31G A40G A43U — lower, ≤ 0.5
- G9C A15U — higher, 0.603
- G9C A15C — higher, 0.609
- G9C A43C A57U G63A — lower, ≤ 0.5
- G9C C11A G23A A37U C60U — lower, ≤ 0.5
- G9C C22G C30A A42U U59C — lower, ≤ 0.5
- G9C C27A A70G — lower, 0.539
- G9C A42G G52A — lower, ≤ 0.5
- G9C C27A — higher, 0.732
- G9C A14C G18A G44C A57C — lower, ≤ 0.5
- G9C A15C U53C C55G — lower, ≤ 0.5
- G9C C22G A57C — lower, ≤ 0.5
- G9C A42C G68C — lower, 0.542
- G9C A20C A45G C46G G50A — lower, ≤ 0.5
- G9C A15G C27A C31G C61U — lower, ≤ 0.5
- G9C A20G U35C A36G U59A C66G — lower, ≤ 0.5
- G9C A15G A21G G48A C49G C60A — lower, ≤ 0.5
- G9C A15C U16A A70C — lower, ≤ 0.5
- G9A U28C G44A G51C G58C G68C — lower, ≤ 0.5
- G9C A14U U28C U35G — higher, 0.623
- G9C A36C C61A — higher, 0.616
- G9C C24U C34A G44C C46U G48A A69G — lower, ≤ 0.5
- G9C A45U C55G C61U — lower, ≤ 0.5
- G9C A14G C62U G63C A70C — lower, ≤ 0.5
- G9C A40U C46U — lower, 0.511
- G9C A65C A70U — lower, 0.539
- G9C A14U C62G — lower, ≤ 0.5
- G9C A14G U47C — lower, ≤ 0.5
- G9C C22U U47C — higher, 0.694
- G9C A40G A42G A57U — lower, ≤ 0.5
- G9C A15U A21C C29A — higher, 0.773
- G9C A15C U35C U59A G63A — lower, ≤ 0.5
- G9A U32C A43G G52A C61G — higher, 0.63
- G9C A15C A36U A43U — higher, 0.738
- G9C C11G G56A — lower, ≤ 0.5
- G9C A14G A43C — lower, ≤ 0.5
- G9C C11G C24U C31U G67U — lower, ≤ 0.5
- G9C A14U C24G U35G C61G G68C — lower, ≤ 0.5
- G9C C24U C30G — lower, ≤ 0.5
- G9A U54C C61G — lower, 0.565
- G9C C11G A57C A70C — lower, ≤ 0.5
- G9A U28A G41C A65C G67C — lower, 0.579
- G9C A36C C55U — lower, ≤ 0.5
- G9C A36C C55A — lower, 0.525
- G9C C11G C24U — lower, ≤ 0.5
- G9C A20G G50C — lower, ≤ 0.5
- G9C A21G — higher, 0.669
- G9C A21C — higher, 0.652
- G9C A21U — lower, 0.509
- G9C A36U A40U G44A G63A A69C — lower, ≤ 0.5
- G9C C22G C61A — higher, 0.611
- G9C A20G U26C — lower, ≤ 0.5
- G9C C24U A37C C61G — lower, ≤ 0.5
- G9C A36G C62U — lower, ≤ 0.5
- G9A U32G A40C C46G — lower, ≤ 0.5
- G9C A15G C33U A36C G39C C46G G51C — lower, ≤ 0.5
- G9C A14C A57G — lower, ≤ 0.5
- G9C C24A C62G A69C — lower, ≤ 0.5
- G9C A37C C46U U53A — lower, ≤ 0.5
- G9A U54C G56A — higher, 0.661
